This is a sample that favours compounds with a hit; in the whole collection about 5.4% have one here.
Mdm2 MdmX PPI = disrupts the human Mdm2-MdmX interaction | O15151+Q00987 | SaOS-2 split-luciferase Mdm2/MdmX complementation, luminescence | inhibition, % at 8 µM | 330,000 tested, 3% active;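 active = inhibition of at least 50% at 8 µM in the primary screen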
Target sequence (O15151 whole entry, looked up): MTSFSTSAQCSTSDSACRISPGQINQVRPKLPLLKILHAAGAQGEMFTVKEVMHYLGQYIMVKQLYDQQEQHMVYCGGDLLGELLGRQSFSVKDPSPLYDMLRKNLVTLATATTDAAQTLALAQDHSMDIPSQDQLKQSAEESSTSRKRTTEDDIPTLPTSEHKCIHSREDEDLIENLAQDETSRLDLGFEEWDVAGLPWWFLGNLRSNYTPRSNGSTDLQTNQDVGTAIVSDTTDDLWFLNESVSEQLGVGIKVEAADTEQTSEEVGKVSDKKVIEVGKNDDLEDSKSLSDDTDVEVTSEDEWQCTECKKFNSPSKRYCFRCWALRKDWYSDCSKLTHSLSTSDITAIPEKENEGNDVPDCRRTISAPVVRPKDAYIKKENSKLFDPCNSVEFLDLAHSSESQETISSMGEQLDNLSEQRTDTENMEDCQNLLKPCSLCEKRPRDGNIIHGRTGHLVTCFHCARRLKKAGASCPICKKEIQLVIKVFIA
Target sequence (Q00987 whole entry, looked up): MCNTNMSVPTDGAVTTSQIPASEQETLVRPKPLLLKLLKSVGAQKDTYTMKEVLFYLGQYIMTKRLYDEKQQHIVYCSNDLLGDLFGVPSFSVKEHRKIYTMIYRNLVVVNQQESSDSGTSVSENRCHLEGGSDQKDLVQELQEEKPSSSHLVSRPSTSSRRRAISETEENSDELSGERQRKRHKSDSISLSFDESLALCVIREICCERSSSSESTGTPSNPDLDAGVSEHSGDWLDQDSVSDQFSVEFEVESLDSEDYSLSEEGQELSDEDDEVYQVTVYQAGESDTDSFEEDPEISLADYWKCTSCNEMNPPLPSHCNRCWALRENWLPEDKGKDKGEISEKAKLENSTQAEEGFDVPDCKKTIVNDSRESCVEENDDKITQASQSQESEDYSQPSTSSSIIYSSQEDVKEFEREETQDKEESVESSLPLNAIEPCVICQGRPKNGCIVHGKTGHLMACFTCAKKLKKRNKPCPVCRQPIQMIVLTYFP
T cruzi inh = blocks replication of Trypanosoma cruzi | 300,000 tested, 1.4% active | inhibition, % (test concentration not listed) | T. cruzi beta-gal in NIH3T3, luminescence, 90 h;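 active = mean inhibition across valid replicates above about 55%, limit read from the data; inconclusive = mean below that limit but half or more replicates reach it; inactive = mean below it, under half of replicates reach it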;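 note: signal also drops with host cell toxicity which is not excluded here; 0% = plate median of DMSO wells and 100% = zero luminescence signal; higher percent means less beta-gal luminescence so fewer parasites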
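Test system: β-gal T. cruzi (Tulahuen C4) inside NIH/3T3 cells / Quantity: 5,000 cells/well / Measured by: luminescence from GalScreen with 0.05% NP40, read after 60 min / Medium: DMEM plus 2% FBS / Measure: parasite load inhibition, % / Reagent: Tulahuen C4 trypomastigotes, 5000/well / Schedule: co-culture of at least 90 h after 3 h attachment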
CSC inhib = cancer stem cell inhibition | cancer stem cell-like cells viability, luminescence | inhibition, % at 7.5 µM | 300,000 tested, 1.1% active; in the data active = inhibition above about 75%; inconclusive = no clear call, values can overlap the other calls; tested in HMLE shEcad cells
SKKanGAS inh = SKKanGAS growth inhibition; AID 1662; 300,000 tested, 1.3% active; inhibition, % at 7.5 µM; S. pyogenes SKKanGAS, kanamycin growth, BacTiter-Glo, 6 h;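 active = mean replicate score, as percent of positive control median, at least 50; inconclusive = mean below 50 but one replicate at or above 50; inactive = mean and every replicate below 50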;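 note: strain carries kanamycin resistance gene driven by streptokinase promoter and grows in 40 µg/ml kanamycin; loss of luminescence reflects streptokinase promoter inhibition or plain growth inhibition; 0% = median of DMSO wells and 100% = positive control at its reference dose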
aSyn UTR inh = MLPCN primary screen, SNCA 5' untranslated region; alpha-synuclein 5'UTR reporter, inhibitor activity; 300,000 tested, 0.82% active; inhibition, % (tested at 7.5 µM); in the data active = inhibition above about 60%; inconclusive = no clear call, values can overlap the other calls;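 note: H4 neuroglioblastoma cells stably carrying SNCA 5'UTR luciferase fusion; 0% = DMSO wells and 100% = positive control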
* = called active by the depositor; ? = inconclusive; nt = not tested or not shown.

SMILES	Mdm2 MdmX PPI	T cruzi inh	CSC inhib	SKKanGAS inh	aSyn UTR inh
O=C(NC(CO)Cc1ccc([N+](=O)[O-])cc1)C(Cl)Cl (configuration not stated)	12	-17	nt	97*	-5
Cc1ccc(C(=O)Oc2ccc(Cl)c3cccnc23)cc1[N+](=O)[O-]	20	39	37	51*	-18
COc1ccc(CNC(=O)[C@@H](NC(=O)C2CCN(C(=O)[C@@H](N)CCSC)CC2)C(C)C)cc1	2	0	-8	-4	13
CCCCC1CCC(c2nc(-c3ccccn3)no2)CC1 (configuration not stated)	-23	1	-6	61*	97*
C(=C\c1ccccc1)/CSc1nc2ncccc2[nH]1	7	9	4	-2	-58
COc1ccc(NC(=O)CNc2ccc(C#N)cc2)cc1	5	-4	-6	11	13
COc1ccc(-n2c(SC(C)C(=O)Nc3ncc(Cl)cc3Cl)nc3ccccc32)cc1 (configuration not stated)	nt	17	59	16	77*
CCOC(=O)/C(=N/Nc1ccc(OC)cc1)N1CCCc2ccccc21	-8	27	75*	-7	17
O=c1c2c(nc3c(-c4cccc5ccccc45)c[nH]n13)CCC2	17	-20	1	16	-17
O=C(/C=C/c1ccccc1)Nc1cc(NC(=O)/C=C/c2ccccc2)cc(C(=O)O)c1	-9	-13	-5	9	-21
CCOC(=O)C1CCCN(C(=O)c2cc(-c3ccc(C)cc3)nc3ccccc23)C1 (configuration not stated)	3	15	6	1	-34
Cc1ccc([N+](=O)[O-])c2cccnc12	15	-7	-10	0	-7
CN(C)CCN=Cc1c(O)n(Cc2ccc3c(c2)OCO3)c(=O)c2ccccc12	10	46	-6	-1	-7
Cc1cccc(-n2ncc3c(N4CCCc5ccccc54)ncnc32)c1	-48	-26	76*	5	-123
Nc1ccccc1Nc1cc(-c2ccccc2)nn1-c1ccccc1	4	55*	11	7	-19
Cc1noc(C)c1CSCC(=O)N(C)CC(=O)Nc1ccccc1C(F)(F)F	15	nt	nt	nt	nt
Cc1nc2ccccc2n1CCc1nc2c3ccccc3nc(=S)n2[nH]1	14	-37	-2	-4	-1
NNC(=O)c1cccc(COc2ccccc2Br)c1	-63	-3	8	-4	-72
COc1cc(/C=C2\SC(=Nc3ccccc3)N(CCc3c[nH]c4ccccc34)C2=O)ccc1OC(C)C(=O)O (configuration not stated)	21	-4	41	54*	-12
CC(C)C(Sc1nc(-c2ccccc2)cc(-c2ccccc2)c1C#N)C(=O)O (configuration not stated)	-5	18	48	53*	7
O=C(Oc1ccc(Cl)c2cccnc12)c1cccnc1	17	-2	72	68*	15
CC[C@@H]1C=C(C(=O)O)[C@H](c2ccc(Br)cc2)N1S(=O)(=O)c1ccc(C)cc1	-7	nt	nt	nt	nt
CCOC(=O)Cn1c(S(=O)(=O)Cc2ccccc2Cl)nc(-c2ccccc2)c1-c1ccccc1	33	34	14	2	?
CC(C)(C)OC(=O)N1CCC(c2cc(=O)n3[nH]cc(C(=O)Nc4ccc(F)c(Cl)c4)c3n2)CC1	27	7	nt	68*	9
COC(=O)c1ccc(NC(=O)Cn2nc(C)c3ccccc3c2=O)cc1	13	-3	nt	4	23
SMILES	Mdm2 MdmX PPI	T cruzi inh	CSC inhib	SKKanGAS inh	aSyn UTR inh
COc1ccc(CCNc2nc(-c3ccncc3)cs2)cc1OC	1	33	-10	-6	-6
CC1(C)Oc2cc3oc(-c4cc(O)cc(O)c4)cc3cc2CC1O (configuration not stated)	-8	5	3	1	97*
COC(=O)c1cc(S(=O)(=O)Nc2ccc(C)cn2)c[nH]1	-12	-10	-2	1	11
CC(=O)/C=C1\N(C)c2ccc(C)cc2C1(C)C	39	66*	-7	-5	4
CCC(C)Sc1cc(-c2nc3ccc(C)cn3c2NCc2ccccc2)ccc1OC (configuration not stated)	nt	36	-29	74*	-14
O=C(N/N=C/c1c[nH]c2ccc(Br)cc12)c1ccn(Cc2ccc(Cl)cc2)n1	8	8	7	26	12
CC(=Nc1ccc(Br)cc1)c1sc2ccccc2c1O	-356	60*	28	17	-125
O=C(Cc1ccccc1)Nc1cccc([N+](=O)[O-])c1	16	-4	1	-5	-11
CCCCCCNC(=O)c1c(O)c2cccc3c2n(c1=O)CCC3	-15	27	21	22	21
CN1C(=O)/C(=C\c2ccccc2F)Sc2ccc(C(=O)NC3CCN(Cc4ccccc4)CC3)cc21	40	61*	-7	83*	-37
O=C(N/N=C/c1ccccc1Cl)c1n[nH]c2c1CCCC2	38	-17	33	11	83*
Cc1cccc(C)c1NC(=O)CNC(=O)c1ccccc1	-3	-1	-2	-1	-12
COc1ccc(C(CNC(=O)c2oc3ccc(Br)cc3c2C)N2CCCCC2)cc1 (configuration not stated)	8	55*	-3	0	-6
Cc1cc(C)n(-c2nc3c(c(=O)[nH]c(=O)n3C)n2CC(O)COc2ccc(Cl)cc2Cl)n1 (configuration not stated)	46	12	46	-4	73*
Cc1ccc(NC(=O)CSc2nc(=O)n(Cc3ccncc3)c3c2CCC3)c(C)c1	6	-5	-14	-7	-4
COc1ccc(C2=C(C=O)Cc3ccccc3O2)cc1	40	-8	15	-7	98*
O=c1c2cc(NC(=S)NCCCN3CCC(Cc4ccccc4)CC3)ccc2nc2n1CCCCC2	48	57*	101*	4	12
COc1ccc2c(c1)[nH]c1c(=O)n(CCN(C)C)cnc12	29	2	1	-2	-7
COc1ccccc1N1CCN(S(=O)(=O)c2cc(-c3cc(C)no3)ccc2C(C)C)CC1	35	18	53	17	32
COc1cc(/C=C/C(=O)OC2CC3CCC2(C)C3(C)C)ccc1O (configuration not stated)	4	0	-7	61*	-59
CC1=NN(C(=O)c2ccccc2F)C(O)(c2ccc(Cl)cc2)C1 (configuration not stated)	15	-6	4	5	11
Cn1c(-c2c(N)n(C3CCCC3)c3nc4ccccc4nc23)nc2ccccc21	48	73*	68	102*	5
O=C(N/N=C/c1cccnc1)c1cc(-c2ccccc2)nc2ccccc12	15	11	-6	6	-19
S=c1[nH]cnc2scc(-c3ccc(Cl)cc3)c12	27	41	47	76*	20
CCCCNc1c(-c2cccc(SC3CCCCC3)c2)nc2ccc(Cl)cn12	-13	39	4	27	-3
COc1ccccc1-n1c(SCC(=O)Nc2cccc3ccccc23)nc(O)cc1=O	21	-9	-19	40	7
